Assay results gathered from unrelated publications.
Compare with care: the assays were run in different laboratories. pEC50, pIC50: −log10 of the molar value. In brackets after ≈: the same amount, converted by molar mass.

Structure (SMILES) | organism | test | system | conditions | quantity | result
Cc1ccccc1-c1c(-c2ccccn2)nc2n1CCC2 | Leishmania infantum | parasite growth | – | 5 days, intracellular, amastigote | pEC50 | 6.00
CC(C(=O)O)N1c2nc(-c3ccc(Cl)cc3)c(C#N)c(=O)n2NC1(C)c1ccccc1O (centres unmarked) | Streptococcus pyogenes | microbial growth | ATCC19615 | 10 µg/mL, 24 h | inhibition zone | 16 mm
Cc1ccc2nc(-c3ccccc3)c(CNc3cccc(C(F)(F)F)c3)n2c1 | Leishmania infantum | parasite growth | – | intracellular, amastigote | pIC50 | 4.49
O=C1C(=Cc2ccc(O)c(O)c2)Oc2ccccc21 | Streptococcus mutans | microbial growth | UA159 | 50 µM | inhibition | 40%
O=C(N[C@@H](Cc1ccccc1)C(=O)c1c[nH]nn1)[C@H](Cc1ccccc1)NC(=O)N1CCOCC1 | Leishmania infantum | parasite growth | – | intracellular, amastigote | pIC50 | < 4.19
C/C(O)=C1\C(=O)C(CC(C)C)N(C(=O)C=Cc2ccccc2)C1=O (centres unmarked) | Stenotrophomonas maltophilia | microbial growth | ATCC13637 | – | MIC | > 200 µg/mL
O=C(O)CN1C(=O)/C(=C/c2ccc(-c3ccc(N(c4ccccc4)c4ccccc4)cc3)c3ccccc23)NC1=S | Streptococcus pyogenes | microbial growth, broth dilution | ATCC19615 | – | MIC | > 1000 µg/mL
CCOC(=O)C1=C(C)N2NC(C)(c3ccccc3O)N(C(C)C(=O)O)C2=NC1c1ccc(Cl)cc1 (centres unmarked) | Streptococcus pyogenes | microbial growth | ATCC19615 | 10 µg/mL, 24 h | inhibition zone | 14 mm
O=C1NC(=S)S/C1=C\c1ccc(-c2ccc(N(c3ccccc3)c3ccccc3)cc2)cc1 | Streptococcus mutans | microbial killing, broth dilution | ATCC25175 | – | MBC | > 1000 µg/mL
Fc1ccc(Nc2c(-c3ccccn3)nc3ccccn23)cc1 | Leishmania infantum | parasite growth | – | intracellular, amastigote | pIC50 | 5.09
O=C1NC(=S)N/C1=C\c1c2ccccc2c(-c2ccc(N(c3ccccc3)c3ccccc3)cc2)c2ccccc12 | Streptococcus pyogenes | microbial killing, broth dilution | ATCC19615 | – | MBC | > 1000 µg/mL
CCOC(=O)C1=C(C)N2NC(c3ccccc3O)N(C(Cc3c[nH]c4ccccc34)C(=O)O)C2=NC1c1ccc(Cl)cc1 (centres unmarked) | Streptococcus pyogenes | microbial growth | ATCC19615 | 15 µg/mL, 24 h | inhibition zone | 32 mm
O=C1NC(=S)N/C1=C\c1ccc(-c2ccc(N(c3ccccc3)c3ccccc3)cc2)c2ccccc12 | Streptococcus pyogenes | microbial killing, broth dilution | ATCC19615 | – | MBC | > 1000 µg/mL
O=C1C(=Cc2cc(O)cc(O)c2)Oc2ccccc21 | Streptococcus mutans | microbial growth | UA159 | 50 µM | inhibition | 30%
CC(=O)C1=C(C)N2NC(c3ccccc3O)N(C(C)C(=O)O)C2=NC1c1ccc(Cl)cc1 (centres unmarked) | Streptococcus pyogenes | microbial growth | ATCC19615 | 15 µg/mL, 24 h | inhibition zone | 17 mm
O=C(N[C@@H](Cc1ccccc1)C(=O)c1cc(-c2ccccc2)no1)[C@H](Cc1ccccc1)NC(=O)N1CCOCC1 (mixture of isomers) | Leishmania infantum | parasite growth | – | intracellular, amastigote | pIC50 | < 4.19
CCCCCCCCCCCCCCCCC#CC(=O)O | Leishmania infantum | parasite growth | mouse Splenocyte | 72 h, intracellular, amastigote | pIC50 | 4.93
Fc1ccc(Nc2c(-c3ccccn3)nc3ccccn23)nc1 | Leishmania infantum | parasite growth | – | 5 days, intracellular, amastigote | pEC50 | < 4.20

Structure (SMILES) | organism | test | system | conditions | quantity | result
O=C(N[C@@H](Cc1ccccc1)C(=O)c1nc2ccccc2o1)[C@H](Cc1ccccc1)NC(=O)N1CCOCC1 | Leishmania infantum | parasite growth | – | intracellular, amastigote | pIC50 | < 4.19
CS(=O)(=O)c1ccc(-c2c(-c3ccccn3)nc3n2CCC3)cc1 | Leishmania infantum | parasite growth | – | intracellular, amastigote | pIC50 | < 4.19
C[Si](C)(C)c1cc(C(=O)[C@H](Cc2ccccc2)NC(=O)[C@H](Cc2ccccc2)NC(=O)N2CCOCC2)no1 (single isomer, unassigned) | Leishmania infantum | parasite growth | – | intracellular, amastigote | pIC50 | < 4.19
CC(C(=O)O)N1C2=NC(c3ccc(Cl)cc3)C3=C(OC(C)(C)OC3=O)N2NC1(C)c1ccccc1O (centres unmarked) | Streptococcus pyogenes | microbial growth | ATCC19615 | 15 µg/mL, 24 h | inhibition zone | 22 mm
COc1ccc(-c2c(-c3ccccn3)nc3n2CCC3)cc1OC | Leishmania infantum | parasite growth | – | 5 days, intracellular, amastigote | pEC50 | 5.70
O=C(O)CN1C(=O)/C(=C/c2c3ccccc3c(-c3ccc(N(c4ccccc4)c4ccccc4)cc3)c3ccccc23)SC1=S | Streptococcus pyogenes | microbial killing, broth dilution | ATCC19615 | – | MBC | > 1000 µg/mL
CCCCCCC/C=C/C(=O)N1C(=O)/C(=C(\O)c2ccc(F)cc2)C(=O)C1CC(C)C (centres unmarked) | Stenotrophomonas maltophilia | microbial growth | ATCC13637 | – | MIC | 50 µg/mL (≈ 116 µM)
O=C1NC(=S)S/C1=C\c1c2ccccc2c(-c2ccc(N(c3ccccc3)c3ccccc3)cc2)c2ccccc12 | Streptococcus pyogenes | microbial killing, broth dilution | ATCC19615 | – | MBC | > 1000 µg/mL
CCCCCCC/C=C/C(=O)N1C(=O)/C(=C(/C)O)C(=O)C1Cc1ccc(OC(C)(C)C)cc1 (centres unmarked) | Stenotrophomonas maltophilia | microbial growth | ATCC13637 | – | MIC | > 200 µg/mL
c1ccc(-c2nc3n(c2-c2cccnc2)CCC3)nc1 | Leishmania infantum | parasite growth | – | intracellular, amastigote | pIC50 | < 4.19
CC(=O)C1=C(C)N2NC(C)(c3ccccc3O)N(C(C)C(=O)O)C2=NC1c1ccc(Cl)cc1 (centres unmarked) | Streptococcus pyogenes | microbial growth | ATCC19615 | 15 µg/mL, 24 h | inhibition zone | 18 mm
O=C(O)CN1C(=O)/C(=C/c2ccc(-c3ccc(N(c4ccccc4)c4ccccc4)cc3)cc2)SC1=S | Streptococcus pyogenes | microbial killing, broth dilution | ATCC19615 | – | MBC | 500 µg/mL (≈ 957 µM)
C/C(O)=C1\C(=O)C(CC(C)C)N(C(=O)CCCCCc2ccccc2)C1=O (centres unmarked) | Stenotrophomonas maltophilia | microbial growth | ATCC13637 | – | MIC | > 200 µg/mL
CC(=O)C1=C(C)N2NC(c3ccccc3O)N(C(Cc3c[nH]c4ccccc34)C(=O)O)C2=NC1c1ccc(Cl)cc1 (centres unmarked) | Streptococcus pyogenes | microbial growth | ATCC19615 | 10 µg/mL, 24 h | inhibition zone | 18 mm
Fc1ccc(Nc2c(Cn3cccn3)nc3ccccn23)cc1 | Leishmania infantum | parasite growth | – | intracellular, amastigote | pIC50 | < 4.19
CCOC(=O)C1=C(C)N2NC(C)(c3ccccc3O)N(C(Cc3c[nH]c4ccccc34)C(=O)O)C2=NC1c1ccc(Cl)cc1 (centres unmarked) | Streptococcus pyogenes | microbial growth | ATCC19615 | 10 µg/mL, 24 h | inhibition zone | 17 mm
O=C(N[C@@H](Cc1ccccc1)C(=O)c1cc(-c2ccccc2)on1)[C@H](Cc1ccccc1)NC(=O)N1CCOCC1 (single isomer, unassigned) | Leishmania infantum | parasite growth | – | intracellular, amastigote | pIC50 | < 4.19
